Measured values from ChEMBL document CHEMBL4689842, “EUbOPEN Chemogenomics Library wave 1” (2021).

Tests used:
Format in all cases: toxicity, cell-based
U2OS [1] = assay: Multiplex assay against U2OS; conditions: human
Method in brief: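 Live cells were stained at seeding with Hoechst33342, BioTracker Green Microtubule Cytoskeleton Dye, MitoTracker Red and Annexin V Alexa Fluor 680. Following compound addition, they were imaged on a CQ1 microscope at 37°C and 5% CO2 and gated by CellPathfinder machine learning into Hoechst high-intensity objects or normal cells, with normal cells split into healthy, pyknosed or fragmented nuclei and pyknosed cells into mitotic or apoptotic. Tubulin, mitochondrial-mass and membrane-permeability phenotypes are per cents of healthy-nucleus cells.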

HEK-293T = assay: Incucyte cell viability with HEK293T; conditions: human, 10 µM, compound concentration 10 uM; note: filed as whole numbers so only -1 and 0 and 1 occur
U2OS [2] = assay: Incucyte cell viability with U2OS; conditions: human, 10 µM, compound concentration 10 uM; note: filed as whole numbers so only -1 and 0 and 1 occur
Fibroblast = assay: Incucyte cell viability with human fibroblast; conditions: 10 µM, compound concentration 10 uM; note: filed as whole numbers so only -1 and 0 and 1 occur
[3] = 12 h, 1 µM, compound concentration 1 uM, replicate 1
[4] = 12 h, 1 µM, compound concentration 1 uM, replicate 2
[5] = 12 h, 10 µM, compound concentration 10 uM, replicate 1
[6] = 12 h, 10 µM, compound concentration 10 uM, replicate 2
[7] = 24 h, 1 µM, compound concentration 1 uM, replicate 1
[8] = 24 h, 1 µM, compound concentration 1 uM, replicate 2
[9] = 24 h, 10 µM, compound concentration 10 uM, replicate 1
[10] = 24 h, 10 µM, compound concentration 10 uM, replicate 2
[11] = 6 h, replicate number 1, timepoint 6 hours
[12] = 12 h, replicate number 1, timepoint 12 hours
[13] = 18 h, replicate number 1, timepoint 18 hours
[14] = 24 h, replicate number 1, timepoint 24 hours

Cl.Cl.NC1(c2ccc(-c3nc4ccn5c(=O)[nH]nc5c4cc3-c3ccccc3)cc2)CCC1
Population Apoptotic (%) (U2OS [1]; [3]): 53% | Population Fragmented Nuclei (%) (U2OS [1]; [3]): 11% | Population Healthy Nuclei (%) (U2OS [1]; [3]): 81% | Population Hoechst High Intensity Objects (%) (U2OS [1]; [3]): 1% | Population Membrane Permeable-Phenotype (%) (U2OS [1]; [3]): 20% | Population Mitochondria Different-Phenotype (%) (U2OS [1]; [3]): 13% | Population Mitotic Cells (%) (U2OS [1]; [3]): 46% | Population Normal (%) (U2OS [1]; [3]): 98% | Population Pyknosed Nuclei (%) (U2OS [1]; [3]): 6% | Population Tubulin-Different-Phenotype (%) (U2OS [1]; [3]): 14% | Total Cell Count (U2OS [1]; [3]): 154 | Population Apoptotic (%) (U2OS [1]; [4]): 50% | Population Fragmented Nuclei (%) (U2OS [1]; [4]): 17% | Population Healthy Nuclei (%) (U2OS [1]; [4]): 77% | Population Hoechst High Intensity Objects (%) (U2OS [1]; [4]): 12% | Population Membrane Permeable-Phenotype (%) (U2OS [1]; [4]): 10% | Population Mitochondria Different-Phenotype (%) (U2OS [1]; [4]): 17% | Population Mitotic Cells (%) (U2OS [1]; [4]): 50% | Population Normal (%) (U2OS [1]; [4]): 87% | Population Pyknosed Nuclei (%) (U2OS [1]; [4]): 4% | Population Tubulin-Different-Phenotype (%) (U2OS [1]; [4]): 19% | Total Cell Count (U2OS [1]; [4]): 116 | Population Apoptotic (%) (U2OS [1]; [5]): 22% | Population Fragmented Nuclei (%) (U2OS [1]; [5]): 16% | Population Healthy Nuclei (%) (U2OS [1]; [5]): 40% | Population Hoechst High Intensity Objects (%) (U2OS [1]; [5]): 9% | Population Membrane Permeable-Phenotype (%) (U2OS [1]; [5]): 28% | Population Mitochondria Different-Phenotype (%) (U2OS [1]; [5]): 53% | Population Mitotic Cells (%) (U2OS [1]; [5]): 77% | Population Normal (%) (U2OS [1]; [5]): 90% | Population Pyknosed Nuclei (%) (U2OS [1]; [5]): 42% | Population Tubulin-Different-Phenotype (%) (U2OS [1]; [5]): 70% | Total Cell Count (U2OS [1]; [5]): 190 | Population Apoptotic (%) (U2OS [1]; [6]): 11% | Population Fragmented Nuclei (%) (U2OS [1]; [6]): 26% | Population Healthy Nuclei (%) (U2OS [1]; [6]): 42% | Population Hoechst High Intensity Objects (%) (U2OS [1]; [6]): 16% | Population Membrane Permeable-Phenotype (%) (U2OS [1]; [6]): 16% | Population Mitochondria Different-Phenotype (%) (U2OS [1]; [6]): 51% | Population Mitotic Cells (%) (U2OS [1]; [6]): 88% | Population Normal (%) (U2OS [1]; [6]): 83% | Population Pyknosed Nuclei (%) (U2OS [1]; [6]): 31% | Population Tubulin-Different-Phenotype (%) (U2OS [1]; [6]): 66% | Total Cell Count (U2OS [1]; [6]): 160 | Population Apoptotic (%) (U2OS [1]; [7]): 50% | Population Fragmented Nuclei (%) (U2OS [1]; [7]): 9% | Population Healthy Nuclei (%) (U2OS [1]; [7]): 85% | Population Hoechst High Intensity Objects (%) (U2OS [1]; [7]): 1% | Population Membrane Permeable-Phenotype (%) (U2OS [1]; [7]): 14% | Population Mitochondria Different-Phenotype (%) (U2OS [1]; [7]): 11% | Population Mitotic Cells (%) (U2OS [1]; [7]): 50% | Population Normal (%) (U2OS [1]; [7]): 98% | Population Pyknosed Nuclei (%) (U2OS [1]; [7]): 5% | Population Tubulin-Different-Phenotype (%) (U2OS [1]; [7]): 17% | Total Cell Count (U2OS [1]; [7]): 140 | Population Apoptotic (%) (U2OS [1]; [8]): 16% | Population Fragmented Nuclei (%) (U2OS [1]; [8]): 14% | Population Healthy Nuclei (%) (U2OS [1]; [8]): 81% | Population Hoechst High Intensity Objects (%) (U2OS [1]; [8]): 8% | Population Membrane Permeable-Phenotype (%) (U2OS [1]; [8]): 10% | Population Mitochondria Different-Phenotype (%) (U2OS [1]; [8]): 21% | Population Mitotic Cells (%) (U2OS [1]; [8]): 83% | Population Normal (%) (U2OS [1]; [8]): 91% | Population Pyknosed Nuclei (%) (U2OS [1]; [8]): 3% | Population Tubulin-Different-Phenotype (%) (U2OS [1]; [8]): 19% | Total Cell Count (U2OS [1]; [8]): 103 | Population Apoptotic (%) (U2OS [1]; [9]): 36% | Population Fragmented Nuclei (%) (U2OS [1]; [9]): 8% | Population Healthy Nuclei (%) (U2OS [1]; [9]): 27% | Population Hoechst High Intensity Objects (%) (U2OS [1]; [9]): 19% | Population Membrane Permeable-Phenotype (%) (U2OS [1]; [9]): 19% | Population Mitochondria Different-Phenotype (%) (U2OS [1]; [9]): 68% | Population Mitotic Cells (%) (U2OS [1]; [9]): 64% | Population Normal (%) (U2OS [1]; [9]): 80% | Population Pyknosed Nuclei (%) (U2OS [1]; [9]): 64% | Population Tubulin-Different-Phenotype (%) (U2OS [1]; [9]): 55% | Total Cell Count (U2OS [1]; [9]): 268 | Population Apoptotic (%) (U2OS [1]; [10]): 29% | Population Fragmented Nuclei (%) (U2OS [1]; [10]): 18% | Population Healthy Nuclei (%) (U2OS [1]; [10]): 23% | Population Hoechst High Intensity Objects (%) (U2OS [1]; [10]): 21% | Population Membrane Permeable-Phenotype (%) (U2OS [1]; [10]): 11% | Population Mitochondria Different-Phenotype (%) (U2OS [1]; [10]): 57% | Population Mitotic Cells (%) (U2OS [1]; [10]): 70% | Population Normal (%) (U2OS [1]; [10]): 78% | Population Pyknosed Nuclei (%) (U2OS [1]; [10]): 58% | Population Tubulin-Different-Phenotype (%) (U2OS [1]; [10]): 48% | Total Cell Count (U2OS [1]; [10]): 181 | Growth Rate (HEK-293T; [11]): 0 | Growth Rate (HEK-293T; [12]): 0 | Growth Rate (HEK-293T; [13]): 0 | Growth Rate (HEK-293T; [14]): 0 | Growth Rate (U2OS [2]; 0 h, replicate number 1, timepoint 0 hours): 0 | Growth Rate (U2OS [2]; [11]): 1 | Growth Rate (U2OS [2]; [12]): 1 | Growth Rate (U2OS [2]; [13]): 1 | Growth Rate (U2OS [2]; [14]): 1 | Growth Rate (Fibroblast; [11]): 0 | Growth Rate (Fibroblast; [12]): 0 | Growth Rate (Fibroblast; [13]): 0 | Growth Rate (Fibroblast; [14]): 0
